ChEMBL document CHEMBL4513216, “Probing the Open Global Health Chemical Diversity Library for Multistage-Active Starting Points for Next-Generation Antimalarials” (ACS Infect Dis, 2020)

Test: Toxicity liver stage against HepG2, at 10uM
Type: cell-based
Design: test concentration 10 uM, cell line HepG2-A16-CD81EGFP
Conditions: human, HepG2-A16-CD81EGFP cells; read-out: INHIBITION
Procedure, shortened: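 Uninfected HepG2-A16-CD81EGFP cells, 3 × 10^3 per well, 1536-well, plated on prespotted compound at 10 μM final, parasite-free screening media added to match infected plates; puromycin 10 μM positive, DMSO 0.5% negative; run in parallel with 48 h PbLuc assay at 37 °C, 5% CO2; viability by CellTiter-Glo luminescence, normalized to controls.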

SMILES | cytotoxicity at 10 µM
Cc1cccc2cc(C(=O)N3CCC(F)(F)CC3)n(C)c12 | 3.76%
CC(C)=CCN1C[C@@H]2CC[C@H]1CN(C(=O)CSc1ccncc1)C2 | -0.591%
NCC(c1ccc(Cl)cc1)N1CCc2sccc2C1 (stereo not given) | 6.33%
CC(C)[C@H]1CN(CCCO)C[C@@H]1NC(=O)CCS(C)(=O)=O | 2.91%
CC(Nc1ccc(Oc2cccc(C#N)c2)cc1)C(=O)NC1CC1 (stereo not given) | 6.91%
c1ccc(Cc2noc(CN(Cc3cccs3)CC3CCCO3)n2)cc1 (stereo not given) | -5.77%
O=C(Nc1ccc(OC(F)F)cc1)N1CCC(c2nnc[nH]2)CC1 | 7.25%
COc1ccc(CCNC(=O)C(C)Nc2ccc(C)c(C)c2)cc1 (stereo not given) | 2.7%
CCCNC(=O)c1nn(CC)cc1NC(=O)c1cn(C)nc1C | -5.63%
Cc1cc(NC(C)c2nncn2C2CCCC2)n2nc(C)cc2n1 (stereo not given) | 5.99%
CN(C)CCN(C)c1cc(N2CCN(c3ccccn3)CC2)ncn1 | 1.23%
Cc1cc(NCc2cccnc2)n2nc(C)cc2n1 | -0.719%
CN(C)c1cc(C(=O)NCCc2nnc(-c3ccco3)[nH]2)ccn1 | -0.653%
COc1ccc(S(=O)(=O)N2CCn3nc(C)nc3C2)cc1C | 9.68%
CCC(NC(=O)c1c(C(=O)O)cnn1C)c1ccc(C)cc1C (stereo not given) | -7.58%
O=C(NCC1CCC2(CCNCC2)O1)C1CC1 (stereo not given) | -5.01%
CC(C)c1nc(CN(C)C(=O)C2CC(=O)N(Cc3ccncc3)C2)cs1 (stereo not given) | -3.75%
O=C(c1ccoc1)N1CC[C@H]2OCC[C@@]2(COc2ncccc2F)C1 | -9.31%
CN1CC(c2ccccc2)CC2(CCN(C(=O)c3ccccc3)CC2)C1 (stereo not given) | -0.0342%
COCCN1CCN(C(=O)NC2CC2)Cc2ccc(C)nc21 | 3.51%
Cc1cc(N2CCC(c3ncc[nH]3)CC2)nc(N)n1 | -7.54%
CN(Cc1cc(F)cc2cccnc12)CC1CCN(CCO)CC1 | 1.9%

SMILES | cytotoxicity at 10 µM
Cc1nc(C(=O)N2CCCC(c3cc(C(F)(F)F)[nH]n3)C2)c[nH]1 (stereo not given) | -0.945%
Cc1nc(CN(C)C(=O)CNC(=O)c2ccc(C#N)cc2)cs1 | 12.5%
COCCCNC(=O)CN(C)C(=O)c1cc2cc(C)ccc2nc1C | -10.2%
CN1C(=O)CCCC12CCCN(C(=O)c1cccc(C(F)(F)F)c1)C2 (stereo not given) | 4.65%
CCC(C)(CC)NC(=O)COc1nn(C)c2nc(C)cc(C)c12 | -6.17%
O=C(Cc1ccc2c(c1)OCCO2)NCc1ccc(-n2cncn2)nc1 | -20.5%
CS(=O)(=O)N1CCOCC2(CCN(Cc3ccoc3)CC2)C1 | 2.64%
CSCC[C@H]1CN2CCC[C@H]2CN1Cc1coc2ccc(C)cc2c1=O | -1.04%
Fc1cnc(N2CC3(CCN(Cc4ccsc4)C3)C2)nc1 | -84.4%
Cc1ccc(OCc2cccc(C(=O)N(C)CCC#N)c2)cn1 | -3.3%
O=C(NCc1ccc(Cl)s1)c1ccc(N2CCOC2=O)cc1 | 21.1%
COc1ccc(C(=O)N2CCCC(n3cc(C)cn3)C2)c(F)c1 (stereo not given) | -10.2%
Cc1ccn2cc(C(=O)N3CCCC3c3c(C)nn(C)c3C)nc2c1 (stereo not given) | 3.2%
Cc1cc2c(=O)n3c(nc2s1)CCN(C(=O)c1c(C)noc1C)CC3 | 17.7%
COCCOCCNC(=O)c1cccc(Cn2nc(C)cc2C)c1 | 17.6%
O=C(CC1=CCCCC1)Nc1ncn(CC(=O)N2CCCCCC2)n1 | 1.72%
Cc1nnsc1C(=O)NCc1cccnc1N1CCc2ccccc2C1 | 10.8%
Cc1nc(C)n(C2CCCN(C(=O)c3c(C)nn4cccnc34)C2)n1 (stereo not given) | -29.2%
COc1ccc(C(=O)NC2CCN(c3ncccn3)CC2)cc1F | -17.8%
COc1ccc2c(c1)nc1n2[C@@H](CNCc2ncccc2C)COC1 | 3.1%
O=c1ccc(-c2cccs2)nn1CN1CCc2ccccc2C1 | 14.3%
COc1cc(C2CC(=O)c3c(O)cc(O)cc3O2)ccc1O (stereo not given) | -0.537%

SMILES | cytotoxicity at 10 µM
CCCn1nccc1-c1cc(C2CCN(S(C)(=O)=O)CC2)nc(C)n1 | -10.7%
O=C(c1ccc2[nH]ccc2c1)N1Cc2nc(CN3CCCC3)oc2C1 | 6.98%
CCc1nc(C)ncc1C(=O)N1CCOC(c2nc(C)n[nH]2)C1 (stereo not given) | -7.88%
Cc1ncc2c(n1)C1(CCN(C(=O)C3CC3)CC1)OCC2 | 6.02%
CO[C@H]1COCCN(C(=O)c2ccc(F)cc2)C1 | 0.287%
CC(C)C(C)N1Cc2cccc(NCC(=O)N(C)C)c2C1 (stereo not given) | 8%
c1ncc2c(n1)CN(c1ncnc3[nH]ccc13)CC2 | -4.28%
CCn1cc(NC(=O)CN2CCC(Oc3ccccc3C)CC2)c(C)n1 | 0.343%
CN(C)CC1CN(Cc2coc(-c3ccc(Cl)cc3)n2)CCO1 (stereo not given) | 0.35%
Cc1nc2n(n1)CC(NCC(=O)NCC1(c3ccccc3)CC1)CC2 (stereo not given) | -6.52%
Cc1nn(C)c(Cl)c1CNCCOc1ccc2c(c1)OCO2 | 1.52%
COc1cc(C)nc(N2CCN(C(=O)CCc3ccsc3)CC2)n1 | 10%
Cc1ccc(C(=O)NC2CCCN(S(C)(=O)=O)C2)c(=O)[nH]1 (stereo not given) | 10.6%
COc1cccc(CNc2nc(O)cc(C3CC(=O)N(C)C3)n2)c1 (stereo not given) | -2.24%
CCCNC(=O)COc1cc(C)c2c(C)nn(-c3ccccc3)c2n1 | -0.295%
CN1CCN(Cc2ccoc2)Cc2cccnc21 | 0.899%
COc1ccc(-c2nnc(SC(C)C(N)=O)[nH]2)c(OC)c1 (stereo not given) | -15%
NS(=O)(=O)c1ccc(CC(=O)N2CCCC(n3cccn3)C2)cc1 (stereo not given) | -0.481%
CCCn1ncc(CN2C[C@@H]3CCCN3C[C@H]2CCSC)c1C | -11.2%
O=C(NC1CC1)C1CN(C(=O)c2cnccn2)C1 | -10.2%
O=C(NCCc1c[nH]cn1)c1ccc(S(=O)(=O)NC2CCCC2)cc1 | -7.2%
CCc1cnc(CN(C)C2CCN(CC3CCOCC3)C2)o1 (stereo not given) | -13.4%

SMILES | cytotoxicity at 10 µM
COc1cccc(CNCc2ccc(F)cc2Cl)c1O | -3.3%
CC1CCN(C(=O)C(C)Oc2ccc3c(c2)OCO3)CC1 (stereo not given) | -1.9%
COCCN1CCO[C@H]2CN(Cc3cccc(C)n3)C[C@H]21 | -116%
c1ccc(-c2cc(CN3C[C@H]4CC[C@@H](C3)N(CC3CC3)C4)on2)cc1 | -4%
O=C(Cc1cccs1)NC1CCN(c2cccc(F)c2)CC1 | -24.2%
COc1ccc(CCN2CCCC(Cn3nc(C)nc3C)C2)cc1 (stereo not given) | -3.34%
O[C@H]1CCCC[C@@H]1N1CCN(CCCc2ccc3c(c2)OCO3)CC1 | -3.69%
COCCN1CC2(CCC1=O)CCN(Cc1cc(F)ccc1Cl)CC2 | 5.29%
CC(C)c1noc(CCC(=O)N2CCN(Cc3ccncc3)CC2)n1 | -9.08%
NC(=O)C1CCN(C(C(=O)O)c2ccc(Cl)c(C(F)(F)F)c2)CC1 (stereo not given) | -107%
C=C(C)CN1CCCC(CNS(C)(=O)=O)C1 (stereo not given) | 5.63%
CCS(=O)(=O)N1Cc2ncn(CC3CC3)c2C(COCC2CC2)C1 (stereo not given) | 0.822%
Cc1cc(CNC(=O)Nc2cc(F)cc(N3CCCC3)c2)no1 | -17.7%
O=C(c1nc(=O)[nH][nH]1)N1CCCN(CC2CCCCC2)CC1 | -12.9%
Cc1cc(S(=O)(=O)N2C[C@H](C3CC3)[C@@H](N)C2)c(C)s1 | -2.36%
Cc1nn(C)c(C)c1C1CCCN1CC(=O)Nc1cc(C(C)C)no1 (stereo not given) | 2.07%
COCC(O)CN(C)C(=O)NCc1ccc(-c2ccn[nH]2)cc1 (stereo not given) | 1.81%
CC(O)CN1CCC(CNCc2c[nH]nc2C(C)(C)C)CC1 (stereo not given) | -8.55%
CCCN1CCN(C(=O)c2cnc(C)nc2)[C@H]2CS(=O)(=O)C[C@H]21 | 0.0652%
Cc1ccc(C(=O)NCCCN(C(C)C)S(C)(=O)=O)c(=O)[nH]1 | -8.04%
O=C(c1ccncc1)N1CCOC2(CCCN(c3nncs3)C2)C1 (stereo not given) | -98%
O=C(c1ccccc1)N1CCC2(CC1)CC(Oc1ccccc1)CO2 (stereo not given) | 16.6%

SMILES | cytotoxicity at 10 µM
NC(=O)CC1CCCN(c2cncc(OCc3ccccc3)n2)C1 (stereo not given) | 17.7%
CC(c1cc(F)ccc1F)N1CCN(Cc2nccn2C)CC1 (stereo not given) | -15.6%
Cc1noc(C)c1CCC(=O)NCC1(O)CCCN(c2ccccn2)C1 (stereo not given) | -3.95%
CN1CCCC(N(C)C(=O)c2ccc(NC(=O)c3cc[nH]n3)cc2)C1 (stereo not given) | 0.624%
O=C(COCc1nc(-c2ccncc2)no1)NC1CCCCC1 | -8.19%
Cc1n[nH]c(C)c1NC(=O)C1CCCN(C(=O)NCC(C)C)C1 (stereo not given) | 11%
COCC1c2nnn(CC3CC3)c2CCN1Cc1ccncc1 (stereo not given) | 3.37%
CO[C@H]1CN(C(=O)c2ccc(-c3ccccc3)[nH]2)CC[C@H]1N | 3.64%
CCN(C(C)c1cccc(O)c1)S(=O)(=O)c1cccnc1 (stereo not given) | 10.8%
Cc1ccc(CNC2(Cc3cc(-c4ccccc4)on3)COC2)o1 | -3.24%
CC(C)c1nnc(NC(=O)N2CCN(C)CC2c2ccccc2)s1 (stereo not given) | -11.6%
Cc1nc(CN(Cc2ccncc2)C2CCN(C)CC2)cs1 | -2.56%
O=C(c1ccncc1)N1CCC(c2nc(O)cc(-c3cccnc3)n2)C1 (stereo not given) | -0.0788%
Oc1ccc2oc3c(c2c1CN1CCOCC1)CCCC3 | -0.499%
Cc1nc2cc(O)nn2c(C)c1CCC(=O)NCCc1nccn1C | -0.84%
CC(=O)NCCNc1nc(C2CCCC2)nc2c1cnn2C | 7.39%
O=C(N1CCOCC1CO)C1(c2cccs2)CCCC1 (stereo not given) | 0.161%
CC(C)N1CCc2ncn(C(C)C)c2C1C(=O)NCCN1CCCC1 (stereo not given) | 3.11%
Cc1cnn(CC2CCCCN2Cc2nccn2CC(F)(F)F)c1 (stereo not given) | -13.7%
CC(NC(N)=O)C(=O)NCc1ccnc(Oc2ccc(F)cc2)c1 (stereo not given) | 8.26%
Cc1ccnc(C2CN(Cc3cnn(-c4ccccc4C(=O)O)c3)C2)n1 | 6%
CCc1nc(CNC2CCCc3c2cnn3CC)cs1 (stereo not given) | 5.12%
